Assay outcomes: PubChem BioAssay, Sanford-Burnham Center for Chemical Genomics
SUMO1-SIM PPI: SUMO1-SIM interaction modulation | P63165 | SUMO1 binding to a labelled peptide, TR-FRET, 1 h | inhibition, % at 20 µM | 360,000 tested, 0.33% active; in the data active = inhibition above about 37%
DNMT1 block: inhibitors of human DNMT1; P26358; DNMT1 molecular beacon, Hinp1I cleavage, fluorescence; inhibition (reported as % activation of signal), % at 10 µM; 360,000 tested, 0.83% active; AID 588458; in the data active = inhibition above about 50%
SKN-1 block: inhibitors of C. elegans SKN-1; C. elegans VP596 Pgst-4::GFP/RFP ratio, acrylamide-induced, 24 h; inhibition, % at 21.8 µM; 360,000 tested, 0.49% active;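 active = interference check ratio from 0.5 to 1.5 plus GFP to RFP signal ratio inhibition reaching or exceeding a fixed threshold, cut at about 30% in these data, passing the limit was not always enough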
Rpn11 inh: Rpn11 (human) deubiquitinase inhibition; O00487; human 26S proteasome, Ub4-pepOG fluorescence polarization; 20S core pre-blocked with epoxomicin; inhibition, % at 20 µM; 360,000 tested, 0.59% active;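 active = inhibition at 20 µM, scaled to each plate's controls, above about 33%, limit read from the data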
CSN inh: blocks human CSN-mediated cullin deneddylation. Q92905. Purified CSN, SCF-Nedd8-OG deneddylation, fluorescence polarization. inhibition, % at 12.5 µM. 360,000 tested, 0.38% active. AID 651999;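 active = pattern-corrected inhibition above about 35%, with an unprinted fluorescence ratio check between 0.5 and 1.5, limit read from the data, passing the limit was not always enough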;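 note: 0% = enzyme with substrate and 100% = substrate without enzyme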
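Material: purified human Csn5 enzyme expressed in HEK293T cells / Medium: Tris buffer pH 7.5, NaCl, DTT, Tween-20, trehalose, ovalbumin / Compound dosing: 12.5 µM single point / Schedule: 90 min incubation of compound, enzyme and substrate at room temperature / Signal: fluorescence polarization of the substrate / Control set: no-enzyme wells high, enzyme-with-substrate wells low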
MT1-MMP act inh: MT1-MMP (human) activation inhibition; HT1080 RFP-PRO-GFP cells, GFP/RFP ratio fluorescence, overnight; percent of plate control window, DMSO zero; GFP/RFP ratio change, % at 20 µM; 360,000 tested, 0.061% active; AID 651647;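 active = GFP/RFP ratio change of at least 30% with cell ATP level not reduced by more than half and red fluorescence within 50% of control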
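Assay system – RFP-PRO-GFP reporter HT1080 cells · Compound dosing – single dose of 20 µM compound, 1% DMSO final · Incubation – overnight compound exposure at 37 °C · Measure – GFP/RFP fluorescence ratio · Benchmarks – DMSO wells and RFP-L50D-GFP cells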
Rpn11 confirm: confirmation of human proteasome Rpn11 inhibitors; shares compounds with Rpn11 inh; purified human 26S proteasome, Ub4-pepOG fluorescence polarization; proteasome pretreated with epoxomicin; inhibition, % at 20 µM; 1,900 tested, 29% active; AID 602318
MMP-2 counter: counter-screen for RPN11 inhibitors: inhibition of human MMP-2. shares compounds with Rpn11 inh. recombinant MMP-2, FRET peptide cleavage fluorescence. inhibition, % at 20 µM. 1,900 tested, 4% active. AID 602330;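 note: human MMP-2 activated beforehand with APMA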
Target sequence (P08253 whole entry, looked up): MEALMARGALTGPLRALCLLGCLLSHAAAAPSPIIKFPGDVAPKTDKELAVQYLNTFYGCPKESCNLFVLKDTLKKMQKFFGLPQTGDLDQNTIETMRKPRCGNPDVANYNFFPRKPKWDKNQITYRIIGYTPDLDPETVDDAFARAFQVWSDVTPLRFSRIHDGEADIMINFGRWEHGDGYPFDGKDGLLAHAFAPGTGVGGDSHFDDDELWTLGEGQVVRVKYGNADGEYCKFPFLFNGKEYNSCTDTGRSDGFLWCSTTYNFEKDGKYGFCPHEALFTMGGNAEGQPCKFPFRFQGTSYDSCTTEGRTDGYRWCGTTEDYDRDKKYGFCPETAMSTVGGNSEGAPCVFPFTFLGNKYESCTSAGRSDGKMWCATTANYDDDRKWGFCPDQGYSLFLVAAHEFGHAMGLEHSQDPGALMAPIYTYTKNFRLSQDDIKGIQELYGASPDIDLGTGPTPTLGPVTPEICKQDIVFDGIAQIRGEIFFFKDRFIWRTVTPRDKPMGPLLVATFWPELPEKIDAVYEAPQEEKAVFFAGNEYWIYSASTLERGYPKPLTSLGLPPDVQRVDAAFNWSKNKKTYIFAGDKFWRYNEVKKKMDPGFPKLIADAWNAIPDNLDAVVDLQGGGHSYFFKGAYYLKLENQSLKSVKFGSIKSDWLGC
Thrombin inh: counter-screen for RPN11 inhibitors: inhibition of bovine thrombin; inhibition, % at 20 µM; shares compounds with Rpn11 inh; 1,900 tested, 13% active; bovine thrombin cleavage of Ub4-pepOG, fluorescence polarization;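 active = mean inhibition at least 40% at 20 µM, or signal 3 deviations below plate average, so some actives read negative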;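 note: plate controls were thrombin with DMSO for no effect and buffer wells lacking thrombin for full effect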
* = called active by the depositor; · = no result given; + = active, no number. Sampled rows, rich in hits. Any-hit rate of the full collection: about 2.3%. Cut-off read from the data, not from the text of the source, unless noted: active = inhibition above about 40%; inactive = the rest.

SMILES	SUMO1-SIM PPI	DNMT1 block	SKN-1 block	Rpn11 inh	CSN inh	MT1-MMP act inh	Rpn11 confirm	MMP-2 counter	Thrombin inh
Cc1ccc2[nH]c(O)c(N=Nc3ccccc3C)c2c1	-38.7	1.0	-3.9	54.0*	2.9	-8.8	64.5*	-38.3	-18.1
N#CCSc1ccccc1NC(=O)COc1ccc(-c2nnco2)cc1	1.1	-8.8	14.9	39.8*	15.8	-52.2	14.9	-7.2	13.3
Cc1onc(-c2ccccc2)c1C(=O)N/N=C/c1cc(Br)c(O)c(Br)c1	-12.0	5.3	7.4	41.8*	0.7	9.9	1.5	31.1	4.2
COc1ccc(C(=O)c2c(N)sc3c2CCN(C(=O)OC(C)(C)C)C3)cc1	-1.7	-11.9	6.0	44.6*	9.1	-14.4	19.9	16.5	29.9
Nc1c(C(=O)O)sc2nc(-c3ccc(F)cc3)cc(-c3ccccc3)c12	-14.0	-3.0	3.6	53.3*	-1.1	-17.6	5.8	5.3	-3.2
Cc1ccc(NC(=O)CN2C(=O)S/C(=C\c3cccn3-c3cccc(C(=O)O)c3)C2=O)cc1C	-4.3	30.5	12.6	9.3	26.9	0.9	·	·	·
CC1(C(=O)NS(=O)(=O)c2ccc(F)cc2F)CCN1C(=O)C/C=C/c1ccccc1 (stereo not drawn)	3.8	-1.0	-8.6	-3.1	-0.3	1.3	·	·	·
COC(=O)/C=c1/s/c(=C(\C#N)C(=O)NCc2ccco2)n(-c2ccc(C)cc2)c1=O	-12.9	-5.6	31.6	56.6*	30.7	-32.7	11.0	-12.3	20.2
CN(C)CCCNc1c2ccccc2nc2ccccc12	-67.8	48.1	-0.6	-3.4	0.0	-41.5	·	·	·
COC(=O)[C@]12CCCCC=C1N(CCC1=CCCCC1)C(=O)[C@H](CC(=O)NCCCN1CCCC1=O)C2	-0.3	·	11.1	·	2.4	1.8	·	·	·
COc1cc(-c2ccc(Nc3ccccc3C(=O)O)c(OC)c2)ccc1Nc1ccccc1C(=O)O	60.8*	108.5*	-5.4	47.7*	46.2	4.6	41.0*	72.1*	-29.1
C[C@@H](CO)NC(=O)c1[nH]cnc1C(=O)Nc1ccc(CNC(=O)OC(C)(C)C)cc1	1.5	-16.5	12.5	-2.1	-2.6	0.7	·	·	·
Cc1ccccc1OCC(=O)N1N=C(C(F)(F)F)CC1(O)C(C)(C)C (stereo not drawn)	2.6	-0.9	29.0	151.9*	3.5	6.3	-0.8	-11.9	-6.5
CCCN1CCC(C)(C(=O)Nc2cccc(OC(C)C)c2)C1 (stereo not drawn)	1.5	0.6	2.6	-3.0	0.1	0.3	·	·	·
CC(=C/c1ccccc1)/C=N/N1CCN(Cc2ccc(C)cc2)CC1	-1.9	2.7	3.4	-3.8	-3.9	-1.7	·	·	·
COc1ccc(-c2nc(CN3CCC(C(=O)N4CCOCC4)CC3)c(C)o2)cc1OC	0.7	-2.4	7.2	1.8	3.6	-1.9	·	·	·
CCC(OC(=O)c1ccco1)C(=O)NCc1ccco1 (stereo not drawn)	-0.4	2.4	-26.6	128.5*	1.4	11.8	-5.0	-25.4	-1.9
CCOc1ccc2nc(SCC(=O)NCc3ccco3)sc2c1	-1.6	5.0	-11.1	43.7*	10.3	-22.7	-15.4	8.2	-8.6
O=C(Nc1ccc(N2CCCC2)cc1)c1cccc(Cl)c1Cl	-0.4	2.3	1.0	51.6*	0.8	-2.7	-1.0	-43.8	-2.6
CCOC(=O)C1CCCN(Cc2nc3ccc([N+](=O)[O-])cc3c(=O)n2-c2ccc(OC)cc2OC)C1 (stereo not drawn)	-30.5	-3.0	-3.8	108.6*	4.0	-1.2	-0.2	-24.7	-14.5
Cc1cccnc1C(NC(=O)C1CCN(Cc2ccc(Oc3ccccc3)cc2)CC1)c1ccc(F)cc1 (stereo not drawn)	3.4	-10.3	-13.7	5.9	1.8	-5.0	·	·	·
O=C(Nc1ccc(Oc2ncnc3cc(Cl)ccc23)nc1)c1cccs1	-5.8	46.0	21.0	50.5*	20.5	3.5	5.1	-2.2	-2.5
Cn1cc(C(=O)c2ccc(Cl)cc2Cl)cc1C(=O)O	-3.0	2.4	-21.6	-3.7	-1.9	-1.5	·	·	·
CCc1nc2c(OCc3ccc(Cl)cc3)cccn2c1N(C=O)Cc1ccccc1	0.9	-3.9	5.7	14.6	-3.0	-0.8	·	·	·
Cc1cc2nc(CS)[nH]c2cc1C	1.4	-5.4	17.4	49.9*	5.9	2.7	52.5*	13.9	0.9
SMILES	SUMO1-SIM PPI	DNMT1 block	SKN-1 block	Rpn11 inh	CSN inh	MT1-MMP act inh	Rpn11 confirm	MMP-2 counter	Thrombin inh
Cc1cc(F)ccc1C(O)c1ncc(-c2cccc(OCc3ccccc3)c2)[nH]1 (stereo not drawn)	0.6	-0.3	10.0	7.9	2.5	8.5	·	·	·
COc1cc(/C=C2\C(=O)NN(c3ccccc3)C2=O)cc([N+](=O)[O-])c1O	-5.4	29.1	1.5	0.6	5.7	1.7	·	·	·
COc1ccccc1NC(=O)CCC(=O)c1ccc(-c2ccccc2)cc1	-3.1	-2.2	-8.9	59.1*	5.1	-2.7	6.3	4.4	-0.9
C=CCn1c(C)c(/C=C/c2cc[n+](C)cc2)c2ccccc21	-149.6	13.8	-5.0	·	139.9	-250.0	·	·	·
COc1ccc(CCn2c(C3CCCCC3)nc3c(c(=O)c4ccccc4n3C)c2=O)cc1	34.4	6.6	13.2	-1.9	-3.3	-5.1	·	·	·
C=CCn1c(O)c(C=Nc2ccc(Cc3ccncc3)cc2)c(=O)[nH]c1=S	-8.1	0.7	2.9	47.5*	2.1	1.8	11.3	-3.2	-8.5
NN1C(=O)c2cccc3c(C(=O)O)ccc(c23)C1=O	-15.9	3.7	-0.2	-11.5	-6.9	-0.9	·	·	·
O=C1NC(=S)S/C1=C\c1cc2ccccc2nc1N1CCCCC1	4.9	-2.0	66.7	54.3*	6.5	-48.8	73.6*	11.0	46.4*
CC1(C)CC(=O)C(N=Nc2cc(Cl)c(Cl)c(Cl)c2)=C(O)C1	-16.9	0.3	-2.5	-0.3	2.4	0.7	·	·	·
Cc1cc(N/N=C/c2ccc(O)cc2O)nc(-c2ccccc2O)n1	11.8	-30.3	-3.3	-8.2	-4.1	-4.4	·	·	·
O=C(CCCN1C(=O)/C(=C/c2cccs2)SC1=S)NNC(=O)c1ccncc1	-9.9	-10.1	13.9	47.4*	12.0	3.1	-6.7	19.6	0.8
CCC(CC)c1nc2cc(OC)c(OC)cc2c(=O)o1	2.7	0.5	22.4	+	5.2	3.5	-16.8	-17.5	3.0
